Assay results published in the EternaBench riboswitch data.

System: MS2 coat protein
Test: apparent Kd, MS2 coat protein; higher = weaker binding; RNA-MaP array; FMN 200 µM where present
Summary of the method: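 Designs on Illumina sequencing-chip clusters, transcribed by stalled E. coli RNA polymerase, were exposed to SNAP-549-labelled MS2 coat protein in doubling steps from 0.7 or 1.5 nM up to 3 µM, without and then with constant ligand. The buffer held 100 mM Tris-HCl pH 7.5, 80 mM KCl, 4 mM MgCl2, BSA, DTT, yeast tRNA and Tween-20. Apparent Kd values are medians of filtered per-cluster binding-curve fits to green signal normalised to red-channel RNA signal and control-cluster median Fmax.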

[1] = designed as: ON switch for flavin mononucleotide, no ligand
[2] = ligand present: flavin mononucleotide, designed as: ON switch for flavin mononucleotide
[3] = designed as: OFF switch for flavin mononucleotide, no ligand
[4] = ligand present: flavin mononucleotide, designed as: OFF switch for flavin mononucleotide

Sequence	apparent Kd [1] [nM]	apparent Kd [2] [nM]	apparent Kd [3] [nM]	apparent Kd [4] [nM]
AAAACAUGAGGAUCACCCAUGUAAAGAUCUGUUAAUAGAAGUGAGGAUAUACUAAAUUUUAGGUAGUAGAAGGCACUGGGUACA	23.4	27.4	–	–
AAUAUGUUGCAGAAGGCUAUGUUGUGGUAGUACCUCAUGACAUGAGGAUCACCCAUGUUUGUGUUGGAGGAUAUGCAAUAUAUU	–	–	12.7	40.6
CACUGCAAUGUAGGAUAUCGACUGGAAUACAGUCGAGAAGGACAUGAGGAUCACCCAUGUACUUUGAGUGAAUAAUAAGCAGUG	–	–	15.9	59.4
GAGGAACAUGAGGAUCACCCAUGUGAGGAUAUGCAUAGUGAGGUAGUAGACGUUUAUUGCAGAAGGUACACUGA	–	–	27.4	27.8
AAUAACAGAGGAUAUACUAUUUUAUGUGUUUGUUAUUUUGAACAUGAGGAUCACCCAUGUAGAAGGCUGAAUGA	–	–	27.7	28
UAUUAUCACGAAGGAUAUGCUGACAUGAGGAUCACCCAUGUAUGUAUAUUGGUCCAGCGUAUUUAGCAGAAGGUCGUGAGUAAA	–	–	45.4	73.5
GAUUAACAUGAGGAUCACCCAUGUGAGGAUAUGGAAUGGCUCAUUGUCUGAUUUCCGUCUAGAAGGCACAUCUU	–	–	46.7	45
CCAGCGUAUGUGAGGAUAUGCUGGUCCUUGGAUCAGCAGAAGGCACAUGAGGAUCACCCAUGUGAGAACGUUGG	–	–	26.5	187
UUUGGGCCCUCAUCCCUCGACACAUGAGGAUCACCCAUGUGCAGAAGGUGGAGACCCGAGGUCGCCAAGGAUAUGCAAUGGGAC	–	–	15.8	10.2
UUUUAACAUGAGGAUCACCCAUGUGAGGAUAUCGAAAUUUAUAUUAAUAUUUAUUUUACGAGAAGGCACAUUUU	–	–	98	102
GACAUACAUGAGGAUCACCCAUGUUCAAACGGGCAAGGAUAUGUGUGGAAACCAUACUAUACAGAAGGUGUCUGUC	28.4	18.7	–	–
AAACAUGUCCGAGGAUAUCUGGAAACAUUUCCAAGAGAAGGCGGACAUGAGGAUCACCCAUGUCUCUCCUCAUCAAAUCCAAGU	–	–	24.6	287
AAUUCGUGUCGAGGAUAUAUUAUAUGACAACAAACACAUACAUGAGGAUCACCCAUGUCCCAUGUAUAGAAGGCGAUGUGUGUG	260	228	–	–
GUGCGCGGCUAGGAUAUUGUGGGUUUUUGUCUGCGAGAAGGUGCCACAUGAGGAUCACCCAUGUGGUGUUGCUC	–	–	24.1	30
AUCAACUCGUCAGGAUAUACGUCACUGCGUCAGCAGUGUGGUAAGAUCACAUGAGGAUCACCCAUGUAGAAGGGACGAGCUGAU	–	–	12.5	269
GAGCCCGUCGAGGAUAUACACCAUAUAUGGCUUGUAGAAGGUGACACAUGAGGAUCACCCAUGUUUGUGGUACA	–	–	63.2	35
AUGGUUGUCGUAGGAUAUGUAGGAUAUUCCUACAUGAGGAUCACCCAUGUUCGCAUGGAAGAAGGACAGAAGGACGAUGACCAG	1020	9.57	–	–
AAAAAGUCAGGAUAUACAUGAGGAUCACCCAUGUAGCAUACGAAAAAGAGUGUGCAGUGUAGAAGGGACAAAAA	–	–	27.1	25.7
GCAGACGUGGUGAGGAUAUGCUCUACCUCGGUAGAGCAGAAGGCACAUGAGGAUCACCCAUGUGGCUCCUCAUU	–	–	15.9	21
AGGCGAGUAGGAUAUGCGUAUUUACAGGAAAGCUGGAUGGUACAUGAGGAUCACCCAUGUAGAAGGGCUCUGAA	–	–	21.2	19.4
GAGUGACAUGAGGAUCACCCAUGUGAGGAUAUCGGACGGACCAAAUUAACAACACCCGCGAGAAGGCACAUCGG	–	–	163	123
CAAGCCAUUCGCAACUGCCGGCCGCAGGAUAUGGGUCGUUUAUACAUGAGGAUCACCCAUGUCGCCUAGAAGGGCGGCUGGGUC	260	38.9	–	–
AAGAUGUCUUGAGGAUAUCCAAAGGAAACCGCAGGAGAAGGCAGGACAUGAGGAUCACCCAUGUUGGGUUUAAUGCGAACAUAA	–	–	102	342
GGGACUUACGAGAAGGGCUACAUGAGGAUCACCCAUGUAAAUCUUCGGGUAGCAGGAUAUCGGCGGCUACAGGAGGGCCAAGUC	–	–	14.3	90.7
GCGUUACAUGAGGAUCACCCAUGUGAGGAUAUGGUGCGGUAGUGUCCUGUCGCGUACUCCAGAAGGCGCGGGUG	–	–	137	240
CUUAUGUGAGGAUAUGGUGUUGGCCACAGGGAAAAGGUCCUCCAGAAGGCACAUGAGGAUCACCCAUGUAGUGA	–	–	165	56.3
CAGGUAGACUGAGGAUAUACACAAAACAGCUAGUCUAUCUAGCUGAUCACAUGAGGAUCACCCAUGUAGAAGGCAGUCUGCCUG	–	–	19.2	55.2
CUCAUGUGAGGAUAUGCUGCUCGUCACGAAAGUGAUGAGUAGCAGAAGGUACAUGAGGAUCACCCAUGUAAAUA	–	–	98.9	18.8

Sequence	apparent Kd [1] [nM]	apparent Kd [2] [nM]	apparent Kd [3] [nM]	apparent Kd [4] [nM]
GGUCCGUAACAGAAGGCCGUAACUGGUGGUGGCGGAGGAUAUGUGGGCGGCCCUUGACAACAUGAGGAUCACCCAUGUAUGUAA	328	30.6	–	–
UUUACAUGAGGAUCACCCAUGUAUAGAACGGUUAAUCAAAGUGAGGAUAUACAUAAUUUUGUAUUGUAGAAGGCACUGGGUACA	15.2	19.3	–	–
CGAUUUUUGAUCCGUUUUUUCUACAUGAGGAUCACCCAUGUGCAGGAUAUCGUGGUGUUUUACUACGAGAAGGGCAAUUUCACG	–	–	84.8	198
CUGCGGGCCAUAGGAUAUGCGCAGAAUUAGCAAGCAGAAGGGUGGAUCGUACAAUAAUAACUACAUGAGGAUCACCCAUGUGCU	235	56.1	–	–
UGUAAAAUUGAUCCUGCAAGUACAUGAGGAUCACCCAUGUGCUAGGAUAUCGCGCAGCUAAAGUCCGAGAAGGAGCACAAUGUA	–	–	32.3	95.6
GGAUAGGACAGAGGAUAUACGUGCUAGAGAUACUGGCAAAAUUUCCUCACAUGAGGAUCACCCAUGUAGAAGGCUGUCCUAUCG	–	–	16.6	374
UGCGUUUGAGGAUAUACGUAGAAUUAGAUUCAUGUAAAACUACAUGAGGAUCACCCAUGUAGAAGGCAAGCGCU	–	–	17.7	79.4
GGAUAGGACAGAGGAUAUACGUGCUAGAGAUACUAGCAAAAUUACCUCACAUGAGGAUCACCCAUGUAGAAGGCUGUCCUAUCG	–	–	5.29	60.6
GCCCGACAUGAGGAUCACCCAUGUGGGAAACCGCGAGGAUAUCCGGGCCCGAAAGGGCCCGGAGAAGGCGCCGGGC	12.5	10.9	–	–
CAGCGCUGUCGAGAGGAUAUGCAGUGAUGGACAUGAGGAUCACCCAUGUUAGCGAUAGCAUUACGGUAGAAGGCUCUACAGCUGC	18	15.1	–	–
UGUUGUAUUACAGGAUAUCUAUGAUUUUUAUUAAGAGAAGGGUAUUCACAUGAGGAUCACCCAUGUAUAUACGAGGAAGUUGUG	35.2	36	–	–
UAAGUAAGUGCAGGAUAUUUAAGAAGAACAUGAGGAUCACCCAUGUGAGGAUCACCCAUGUAAAAGGAGAAGGGCAGAGUAUGA	–	–	960	1220
AAAAACGUAGGAUAUACAUGAAAAAAAAAAAAAAAAAAAAGACAUGAGGAUCACCCAUGUAGAAGGGCGAAAAA	–	–	115	104
AUAGGUUAAGGAGGAUAUAGAGGGAGAAGUACACAUGAGGAUCACCCAUGUAUUUAAUUAGUUUACUAGAAGGCUUAUGAUUGU	46.6	53.8	–	–
GAUGACAUGAGGAUCACCCAUGUGAUGGUUUGAGGUGGUUACAGAAGGGACGUAUAGUGGUGUGGUCAGGAUAUGUAGAAUCUU	157	42.1	–	–
UCCACUGCUGAGAAGGGAUACGUCUGGUUCGCAUCAGGAUAUCGAUACAGUGCAGCAUGAGGACAUGAGGAUCACCCAUGUGUG	103	53.6	–	–
AAACAGUACGAGAAGGGCUACAUGAGGAUCACCCAUGUAGACGGUCGUGUGGCAGGAUAUCGAACACACCGAAAACGGUGCGUU	–	–	5.32	7.09
ACUAUACGAGGAUAUACUGACGGGCCUCAGGCAUACAUCAAACAUGAGGAUCACCCAUGUAGAAGGCGUAUACU	–	–	79.4	29.2
GGUACUCAAAGAGUACGGAGUCGAACAUGAGGAUCACCCAUGUAGGAUAUGCUAUUCUUGAAGUUGCAGAAGGACAUGUGCAGC	–	–	10.9	11.1
CAGCAAGUCACAGGAUAUGGUGAUGUACAUGAGGAUCACCCAUGUCCGUCUUCUCUCACAAGAUGCCAGAAGGGUGACUUCCGG	950	135	–	–
AGAUUCAUGGCCCGUUCGGGCUCACAUGAGGAUCACCCAUGUGAGGAUAUGAUAUACCUGAUUUAUCAGAAGGCGCAUGCGAAA	–	–	7.22	10.3
AACCUAGUCAUAGGAUAUACAGGCAAAGCCAAAGUAGAAGGAUGACACAUGAGGAUCACCCAUGUGGUCCUUGAACAAAAUAAC	–	–	27	196
GUGGUCAGACAUGAGGAUCACCCAUGUGGAAUAAAUAAGGAUUAGGAUAUGGAAUAUAGGAUAUACCAGAAGGAAUGGUUGGUG	97.8	103	–	–
UCCGCUCGAGGAUAUACAUGAGGAUCACCCAUGUUUCCCUGUUGUUUGGCCUCAGGAUGUAGAAGGCGACGCUA	–	–	18.3	23.6
GAGGUACAUGAGGAUCACCCAUGUGAGGAUAUAGUGGAAGAUUGAGAGAGGUGGAGGACUAGAAGGCACAGUGG	–	–	67.3	66.2
CAGUACUGAGGAUAUACAUGAGGAUCACCCAUGUGUUCCUUGUAGGAUAUCCGCAAAAGUAGAAGCCAGAAGGAGAUGUGCCUA	–	–	200	119
AUAAAUCAUGUAGGAUAUGCGUGGCGAAGCUAUGCAGAAGGACAUGAGGAUCACCCAUGUCUUUCCGUCUGCGUAUAGACGGAA	–	–	30.5	279
